Peptide text beside a SMILES is read from it.
Assays:
[1] = Half life in mouse plasma assessed as remaining peptide antagonistic activity for inhibition of binding of alkaline phosphatase-fused ephrin-A5 to immobilized EphA4 Fc incubated for 3 days by ELISA; format: cell-free
Summary of the method: (§1)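 Peptide was incubated in mouse plasma or rat CSF for various periods. The residual ability to inhibit ephrin-A5–EphA4 interaction was then measured by ELISA, and the half-life of active peptide was derived from the loss of activity over time.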

HT-22 = assay: Cytotoxicity against mouse HT22 cells at 15 to 30 uM after 24 hrs by MTT assay; format: cell-based; conditions: ht-22, 24 h
Summary of the method: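 HT22 neuronal cells were grown 24 h with 15 or 30 μM peptide, alongside controls receiving the matching DMSO concentration. Cell number was quantified by MTT, with averages ± SE from 5 measurements.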

[2] = Stability in Sprague-Dawley rat CSF assessed as remaining peptide antagonistic activity for inhibition of binding of alkaline phosphatase-fused ephrin-A5 to immobilized EphA4 Fc incubated for 3 days by ELISA; format: tissue-based, Cerebrospinal fluid; conditions: in vitro, 72 h; summary of the method: as §1
Ephrin type-A receptor 4 = Ephrin type-A receptor 4 (Homo sapiens, UniProt P54764); assay: Antagonist activity against human EphA4 receptor assessed as inhibition of binding of alkaline phosphatase-fused ephrin-A5 to immobilized EphA4 Fc by ELISA
Chain of Ephrin type-A receptor 4 (P54764 whole entry, the tested form may be a part): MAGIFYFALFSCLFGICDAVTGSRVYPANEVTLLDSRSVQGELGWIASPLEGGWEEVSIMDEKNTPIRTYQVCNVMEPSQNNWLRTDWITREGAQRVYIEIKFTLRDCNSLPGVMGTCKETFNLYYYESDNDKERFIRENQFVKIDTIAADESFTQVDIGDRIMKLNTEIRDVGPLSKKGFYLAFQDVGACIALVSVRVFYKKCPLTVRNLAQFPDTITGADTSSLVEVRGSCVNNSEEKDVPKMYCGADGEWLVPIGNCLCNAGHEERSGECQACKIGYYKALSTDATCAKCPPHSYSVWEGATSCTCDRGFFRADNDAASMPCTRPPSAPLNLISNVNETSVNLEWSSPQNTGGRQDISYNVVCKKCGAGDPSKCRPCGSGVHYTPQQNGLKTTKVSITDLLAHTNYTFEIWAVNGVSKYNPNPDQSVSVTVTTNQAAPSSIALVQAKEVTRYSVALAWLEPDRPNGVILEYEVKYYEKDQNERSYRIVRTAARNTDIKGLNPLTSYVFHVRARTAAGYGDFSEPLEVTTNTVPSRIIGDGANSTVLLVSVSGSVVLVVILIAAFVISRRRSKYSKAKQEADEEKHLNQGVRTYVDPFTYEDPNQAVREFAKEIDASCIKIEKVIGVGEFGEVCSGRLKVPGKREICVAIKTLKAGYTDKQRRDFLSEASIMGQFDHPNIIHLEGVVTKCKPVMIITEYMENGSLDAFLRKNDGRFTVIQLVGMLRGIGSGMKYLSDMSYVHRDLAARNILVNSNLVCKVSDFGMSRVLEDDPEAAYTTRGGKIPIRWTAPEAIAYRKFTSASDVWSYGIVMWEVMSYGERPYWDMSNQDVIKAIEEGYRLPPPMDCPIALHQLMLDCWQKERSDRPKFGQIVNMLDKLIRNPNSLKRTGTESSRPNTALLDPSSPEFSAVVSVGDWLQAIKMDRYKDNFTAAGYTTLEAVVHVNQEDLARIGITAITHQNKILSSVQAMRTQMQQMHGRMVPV

| SMILES | half-life [1] [h] | other results |
| --- | --- | --- |
| CC(C)[C@@H]1NC(=O)[C@@H](NC(=O)[C@H](Cc2ccc(O)cc2)NC(=O)[C@@H]2CCCN2C(=O)CCN)CSSC[C@@H](C(N)=O)NC(=O)[C@H](CCC(=O)O)NC(=O)[C@H](Cc2c[nH]c3ccccc23)NC(=O)[C@H](CCC(=O)O)NC(=O)CCNC(=O)[C@H](CCCNC(=N)N)NC(=O)[C@H](Cc2ccc(O)cc2)NC1=O | > 72 | Activity (HT-22): Non-Toxic |
| CC(C)[C@@H]1NC(=O)[C@@H](NC(=O)[C@H](Cc2ccc(O)cc2)NC(=O)CCN)CSSC[C@@H](C(N)=O)NC(=O)[C@H](CO)NC(=O)[C@H](Cc2c[nH]c3ccccc23)NC(=O)[C@H](CO)NC(=O)CCNC(=O)[C@H](CCCNC(=N)N)NC(=O)[C@H](Cc2ccc(O)cc2)NC1=O | 30 |  |
| CC(C)[C@@H]1NC(=O)[C@@H](NC(=O)[C@H](Cc2ccc(O)cc2)NC(=O)CCCCCN)CSSC[C@@H](C(N)=O)NC(=O)[C@H](CO)NC(=O)[C@H](Cc2c[nH]c3ccccc23)NC(=O)[C@H](CO)NC(=O)CCNC(=O)[C@H](CCCNC(=N)N)NC(=O)[C@H](Cc2ccc(O)cc2)NC1=O | > 72 |  |
| CC(C)[C@@H]1NC(=O)[C@@H](NC(=O)[C@H](Cc2ccc(O)cc2)NC(=O)CCCCN)CSSC[C@@H](C(N)=O)NC(=O)[C@H](CO)NC(=O)[C@H](Cc2c[nH]c3ccccc23)NC(=O)[C@H](CO)NC(=O)CCNC(=O)[C@H](CCCNC(=N)N)NC(=O)[C@H](Cc2ccc(O)cc2)NC1=O | > 72 |  |
| CC(C)[C@@H]1NC(=O)[C@@H](NC(=O)[C@H](Cc2ccc(O)cc2)NC(=O)CCCN)CSSC[C@@H](C(N)=O)NC(=O)[C@H](CO)NC(=O)[C@H](Cc2c[nH]c3ccccc23)NC(=O)[C@H](CO)NC(=O)CCNC(=O)[C@H](CCCNC(=N)N)NC(=O)[C@H](Cc2ccc(O)cc2)NC1=O | > 72 |  |
| CC(C)[C@@H]1NC(=O)[C@@H](NC(=O)[C@H](Cc2ccc(O)cc2)NC(=O)CN)CSSC[C@@H](C(N)=O)NC(=O)[C@H](CO)NC(=O)[C@H](Cc2c[nH]c3ccccc23)NC(=O)[C@H](CO)NC(=O)CCNC(=O)[C@H](CCCNC(=N)N)NC(=O)[C@H](Cc2ccc(O)cc2)NC1=O | 6 |  |
| CNCC(=O)N[C@@H](Cc1ccc(O)cc1)C(=O)N[C@H]1CSSC[C@@H](C(N)=O)NC(=O)[C@H](CO)NC(=O)[C@H](Cc2c[nH]c3ccccc23)NC(=O)[C@H](CO)NC(=O)CCNC(=O)[C@H](CCCNC(=N)N)NC(=O)[C@H](Cc2ccc(O)cc2)NC(=O)[C@H](C(C)C)NC1=O | > 72 |  |
| CC(C)[C@@H]1NC(=O)[C@@H](NC(=O)[C@H](Cc2ccc(O)cc2)NC(=O)[C@@H]2CCCN2C(=O)CCN)CSSC[C@@H](C(N)=O)NC(=O)[C@H](Cc2c[nH]c3ccccc23)NC(=O)[C@H](CCC(=O)O)NC(=O)[C@H](CCC(=O)O)NC(=O)CCNC(=O)[C@H](CCCNC(=N)N)NC(=O)[C@H](Cc2ccc(O)cc2)NC1=O (HELM PEPTIDE1{[bAla].P.Y.C.V.Y.R.[bAla].E.E.W.C.[am]}$PEPTIDE1,PEPTIDE1,4:R3-12:R3$$$V2.0) |  | IC50 (Ephrin type-A receptor 4): > 10 µM |

Now from value to compound, other results behind:

| half-life [1] [h] | SMILES | other results |
| --- | --- | --- |
| < 3 | CC(C)[C@@H]1NC(=O)[C@@H](NC(=O)[C@H](Cc2ccc(O)cc2)NC(=O)[C@@H]2CCCN2C(=O)[C@H](C)N)CSSC[C@@H](C(N)=O)NC(=O)[C@H](CO)NC(=O)[C@H](Cc2c[nH]c3ccccc23)NC(=O)[C@H](CO)NC(=O)CCNC(=O)[C@H](CCCNC(=N)N)NC(=O)[C@H](Cc2ccc(O)cc2)NC1=O |  |
| > 72 | CC(C)[C@@H]1NC(=O)[C@@H](NC(=O)[C@H](Cc2ccc(O)cc2)NC(=O)[C@@H]2CCCN2C(=O)[C@@H](C)N)CSSC[C@@H](C(N)=O)NC(=O)[C@H](CO)NC(=O)[C@H](Cc2c[nH]c3ccccc23)NC(=O)[C@H](CO)NC(=O)CCNC(=O)[C@H](CCCNC(=N)N)NC(=O)[C@H](Cc2ccc(O)cc2)NC1=O | Stability [2]: Stable |
| 15 | CC(C)[C@@H]1NC(=O)[C@@H](NC(=O)[C@H](Cc2ccc(O)cc2)NC(=O)[C@@H]2CCCN2)CSSC[C@@H](C(N)=O)NC(=O)[C@H](CO)NC(=O)[C@H](Cc2c[nH]c3ccccc23)NC(=O)[C@H](CO)NC(=O)CCNC(=O)[C@H](CCCNC(=N)N)NC(=O)[C@H](Cc2ccc(O)cc2)NC1=O |  |
| > 72 | CC(=O)N1CCC[C@H]1C(=O)N[C@@H](Cc1ccc(O)cc1)C(=O)N[C@H]1CSSC[C@@H](C(N)=O)NC(=O)[C@H](CO)NC(=O)[C@H](Cc2c[nH]c3ccccc23)NC(=O)[C@H](CO)NC(=O)CCNC(=O)[C@H](CCCNC(=N)N)NC(=O)[C@H](Cc2ccc(O)cc2)NC(=O)[C@H](C(C)C)NC1=O |  |
| 72 | CC(=O)N[C@@H](C)C(=O)N1CCC[C@H]1C(=O)N[C@@H](Cc1ccc(O)cc1)C(=O)N[C@H]1CSSC[C@@H](C(N)=O)NC(=O)[C@H](CO)NC(=O)[C@H](Cc2c[nH]c3ccccc23)NC(=O)[C@H](CO)NC(=O)CCNC(=O)[C@H](CCCNC(=N)N)NC(=O)[C@H](Cc2ccc(O)cc2)NC(=O)[C@H](C(C)C)NC1=O |  |

Reference: ChEMBL document CHEMBL4431394, “Modifications of a Nanomolar Cyclic Peptide Antagonist for the EphA4 Receptor To Achieve High Plasma Stability” (ACS Med Chem Lett, 2016)
